The values that follow come from ChEMBL document CHEMBL1156597, “Structure-activity relationship of kahalalide F synthetic analogues” (J Med Chem, 2008).

pIC50: −log10 of the molar value.

Assay [1] concerns DU-145. In words: Cytotoxicity against human DU145 cells after 48 hrs by SRB assay. In kind it is functional, cell-based. Conditions: Homo sapiens, DU-145, 48 h. In outline: (§1)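 Cells grown in RPMI 1640 with 10% FBS and penicillin/streptomycin at 37 °C and 5% CO₂, trypsinized, then seeded at 5 × 10³/well. After 18 h drug-free attachment, samples in DMSO/EtOH/PBS (0.5:0.5:99) were added for 48 h continuous exposure. Cells were fixed with cold TCA (1 h, 4 °C) and stained with SRB (10 min). Tris-solubilized stain read at 490 nm. Triplicate wells, mean ± SD; GI₅₀ derived.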

The next assay has as its system A549. The assay can be described thus: Cytotoxicity against human A549 cells after 48 hrs by SRB assay. In kind it is functional, cell-based. Conditions: Homo sapiens, A549, 48 h. In outline:
as §1

The test system of assay [2] is SK-MEL-28. The assay can be described thus: Cytotoxicity against human SK-MEL-28 cells.
For a further assay, the system named is HT-29. In words: Cytotoxicity against human HT29 cells after 48 hrs by SRB assay. In kind it is functional, cell-based. The settings on record: Homo sapiens, HT-29, 48 h. In a few lines: as §1
In assay [3] the test system is SK-MEL-28. In words: Cytotoxicity against human SK-MEL-28 cells after 48 hrs by SRB assay. In kind it is functional, cell-based. The settings on record: Homo sapiens, SK-MEL-28, 48 h. In a few lines:
as §1

In assay [4] the test system is DU-145. The assay can be described thus: Cytotoxicity against human DU145 cells.

As to `C/C=C1\NC(=O)[C@H](Cc2ccccc2)NC(=O)[C@@H](C(C)C)NC(=O)[C@@H]([C@H](C)CC)NC(=O)[C@H](NC(=O)[C@H](NC(=O)[C@@H](NC(=O)[C@H](NC(=O)CCCC(C)C)C(C)C)[C@@H](C)O)[C@H](C)CC)[C@H](C)OC(=O)[C@H](C(C)C)NC1=O`, the pIC50 in the assay on DU-145 [1], with A549, in the assay with SK-MEL-28 [2] and in the assay with HT-29 was 5.03 throughout.
`C/C=C1\NC(=O)[C@H](Cc2ccccc2)NC(=O)[C@@H](C(C)C)NC(=O)[C@@H]([C@H](C)CC)NC(=O)[C@H](NC(=O)[C@H](NC(=O)CCCC(C)C)[C@H](C)CC)[C@H](C)OC(=O)[C@H](C(C)C)NC1=O`: the pIC50 in the assay on SK-MEL-28 [3], in the assay on A549, in the assay on DU-145 [4] and with HT-29 was 4.94 in each case.
Take `CC[C@@H](C)[C@@H](NC(=O)[C@H](CCCN)NC(=O)[C@H]1CCCN1C(=O)[C@H](NC(=O)[C@@H](NC(=O)[C@@H](NC(=O)[C@H](NC(=O)CCCC(C)C)C(C)C)[C@@H](C)O)C(C)C)C(C)C)C(=O)N[C@H]1C(=O)N[C@H]([C@H](C)CC)C(=O)N[C@H](C(C)C)C(=O)N[C@@H](Cc2ccccc2)C(=O)N[C@H]([C@@H](C)O)C(=O)N[C@@H](C(C)C)C(=O)O[C@H]1C`: the pIC50 in the assay with SK-MEL-28 [3] is 4.93; in the assay with A549, 4.94; in the assay with DU-145 [4], 4.74; in the assay with HT-29 it was 5.07.
In the case of `C/C=C1\NC(=O)[C@H](Cc2ccccc2)NC(=O)[C@@H](C(C)C)NC(=O)[C@@H]([C@H](C)CC)NC(=O)[C@H](NC(=O)[C@H](NC(=O)[C@@H](NC(=O)[C@@H](NC(=O)[C@H](NC(=O)CCCC(C)C)C(C)C)[C@@H](C)O)C(C)C)[C@H](C)CC)[C@H](C)OC(=O)[C@H](C(C)C)NC1=O`, the pIC50 in the assay with DU-145 [1], in the assay with A549, in the assay on SK-MEL-28 [2] and in the assay with HT-29 was 5.37 in each case.
